Shown are actives, neighbours in structure and some others; about 3.5% of the full set was active somewhere.
MrgX1 PAM: human MrgX1 positive allosteric modulation, primary screen | hit rate 0.63% among 310,000 | B-score at 10 µM | AID 588675 | Q96LB2 | MrgX1-HEK293, Fluo-4 calcium flux, FDSS; active compounds read high;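 active = plate-corrected calcium response at least 3 library SD above typical, normal starting fluorescence, not activating the receptor alone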;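 also: compound read alongside a low EC10 to EC30 dose of BAM8-22 agonist; peak minus trough fluorescence over baseline measured at the second addition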
Target sequence (Q96LB2 whole entry, looked up): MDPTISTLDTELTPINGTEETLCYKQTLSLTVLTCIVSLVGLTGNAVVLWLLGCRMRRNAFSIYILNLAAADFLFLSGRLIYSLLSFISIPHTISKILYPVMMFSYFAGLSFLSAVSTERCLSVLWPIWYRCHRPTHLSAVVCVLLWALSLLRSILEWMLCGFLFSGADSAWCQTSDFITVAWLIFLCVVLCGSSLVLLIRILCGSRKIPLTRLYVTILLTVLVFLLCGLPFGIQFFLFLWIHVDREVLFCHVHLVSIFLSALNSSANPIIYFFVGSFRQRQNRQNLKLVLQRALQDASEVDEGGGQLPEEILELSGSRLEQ
MrgX1 antag: human MrgX1 receptor antagonism, primary screen. MRGX1-HEK293 calcium flux, Fluo-4, BAM8-22 antagonism; active compounds read low. B-score at 10 µM. AID 588676. hit rate 1.3% among 310,000;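 active = calcium-response B-score plate-corrected more than 3 library SD below zero, starting fluorescence within 5 deviations, no agonist response on first addition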;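 also: peak minus trough fluorescence over baseline after final BAM8-22 challenge near maximal dose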
MrgX1 agonist: human MrgX1 receptor agonism, primary screen; hit rate 0.44% among 310,000; Q96LB2; B-score at 10 µM; MrgX1-HEK293 cells, Fluo-4 calcium fluorescence, agonist mode; active compounds read high; AID 588627;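 active = calcium response B-score plate-corrected fluorescence ratio at least 3 library SD, with starting fluorescence B-score inside 5 SD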
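System: HEK293 cells stably expressing human MrgX1 receptor; Dosing: test compound in the initial addition of three; Schedule: overnight plating, then 30 min 37 °C plus 30 min room-temperature dye loading; Detection: kinetic calcium dye fluorescence, Fluo-4 NW; Controls: per-plate positive and negative controls for Z′ factor.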
RGS4 inh: human RGS4 inhibition. AID 463165. B-score at 10 µM. HEK293 M3R/RGS4 inducible, Fluo-4 calcium flux; active compounds read high; triggered by carbachol at its EC20. P49798. hit rate 0.45% among 310,000;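 active = B-score, a plate-corrected calcium signal, over three deviations above library mean, with baseline fluorescence within five deviations of library mean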;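 also: RGS4 expression induced by doxycycline in cells with stable M3 receptor; B-score is computed from the integrated fluorescence ratio over baseline after carbachol; higher B-score means a larger calcium signal and so more RGS4 inhibition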
Target sequence (P49798 whole entry, looked up): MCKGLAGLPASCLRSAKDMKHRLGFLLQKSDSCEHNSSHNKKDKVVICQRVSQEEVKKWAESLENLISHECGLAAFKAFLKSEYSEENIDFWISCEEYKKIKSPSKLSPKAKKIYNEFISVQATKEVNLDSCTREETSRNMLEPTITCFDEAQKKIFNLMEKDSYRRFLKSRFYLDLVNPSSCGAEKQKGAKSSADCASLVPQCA
RGS4 act: potentiators or activators of RGS4; B-score at 10 µM; AID 463111; HEK293 M3R/inducible RGS4, carbachol calcium flux Fluo4; active compounds read low; hit rate 0.92% among 310,000;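 active = B-score of the integrated calcium signal more than 4 SD below the library mean, with starting fluorescence not abnormally high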;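 also: negative B-score means reduced calcium response which marks RGS4 activation or potentiation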
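System – HEK293 FlpIn-TREx cells, stable M3R, doxycycline-inducible RGS4 · Reagent – ECmax carbachol challenge · Times – compound preincubation 20 min at room temperature before agonist · Technique – Fluo4 fluorescence kinetic imaging of calcium · Measure – B score of integrated Fluo4 ratio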
MrgX1 ag confirm: human MrgX1 agonism, re-confirmation screen; shares compounds with MrgX1 agonist; MrgX1-HEK293, Fluo-4 calcium fluorescence, FDSS; activation, % at 10 µM; hit rate 78% among 600;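 active = calcium signal rise, corrected for plate position, at least 3 library SD high, with starting brightness within 5 such deviations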
HEK293 Ca flux: activity in parental HEK293 cells lacking MrgX1; fluorescence ratio F(max-min)/F0 at 10 µM; hit rate 2% among 4,000; Fluo-4 calcium fluorescence, FDSS; shares compounds with MrgX1 antag; AID 624111;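 active = duplicate-averaged calcium fluorescence ratio at least three times the standard deviation of buffer wells, a nonspecific response in parental cells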
HEK293 Ca counter: counter-screen for MrgX1 allosteric activators: effect in parental HEK293 cells; shares compounds with MrgX1 antag; parental HEK293 calcium flux, Fluo-4 fluorescence ratio; active compounds read high; fluorescence ratio F(max-min)/F0 at 10 µM; hit rate 0.4% among 4,000; AID 624114;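 active = calcium fluorescence ratio, averaged over duplicates, at least 3 SD of the buffer-well ratio, meaning a nonspecific response in receptor-free cells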;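 also: untransfected parental HEK293 lacking MrgX1 used as counterscreen for MrgX1 allosteric activators; fluorescence change taken during the second addition on a kinetic imager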
HEK293 Ca cntr2: counter-screen for MrgX1 activators: effect in parental HEK293 cells; shares compounds with MrgX1 antag; Fluo-4 calcium fluorescence (FDSS); active compounds read high; fluorescence ratio F(max-min)/F0 at 10 µM; hit rate 8.7% among 4,000; AID 624115;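 active = calcium fluorescence ratio at least three times the spread of buffer wells, meaning a non-specific response in parental cells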
Each line names hits and unclear results; the compound was inactive in the other large screens (follow-up assays come after a bar, where shown).

COc1cc(/C=C(\C#N)C(=O)c2c[nH]c3ccccc23)cc(OC)c1O	MrgX1 agonist 70 | MrgX1 ag confirm 461% | HEK293 Ca flux inactive | HEK293 Ca counter inactive | HEK293 Ca cntr2 105
CCCCCCCCCC(=O)Nc1cccnc1	none
Cc1onc(-c2ccccc2)c1C(=O)NNC(=S)NC(=O)c1ccc2c(c1)OCO2	MrgX1 agonist 76.5 | MrgX1 ag confirm 412.2% | HEK293 Ca flux inactive | HEK293 Ca counter inactive | HEK293 Ca cntr2 104
Cc1ccc(NS(=O)(=O)c2ccc(C(=O)N3CC(C)CC(C)C3)cc2)cc1 (centres undefined)	MrgX1 agonist 28 | MrgX1 ag confirm 151% | HEK293 Ca flux inactive | HEK293 Ca counter inactive | HEK293 Ca cntr2 71
CC(C)/C=C1\CC/C(=C\c2ccc(N(C)C)cc2)C1=O	MrgX1 agonist 101 | MrgX1 ag confirm inactive | HEK293 Ca flux 0.015 | HEK293 Ca counter inactive | HEK293 Ca cntr2 141
CCc1nnc(NC(=O)CSc2nc3cccnc3n2C2CCCCC2)s1	none
O=C(CNC1CCCCCC1)Nc1ccc(N2CCCC2)cc1	none
O=C(CSc1ccc(-c2cccc([N+](=O)[O-])c2)nn1)NC1CCCC1	none
N#Cc1cc(N)ccc1-n1cccc1	none
O=C(CNC(=O)c1ccc(Cl)c([N+](=O)[O-])c1)NCC1CCCO1 (centres undefined)	none
CC1CCC(C(=O)c2c(O)c3ccccc3oc2=O)CC1 (centres undefined)	MrgX1 agonist 68.7 | MrgX1 ag confirm 281.7% | HEK293 Ca flux inactive | HEK293 Ca counter inactive | HEK293 Ca cntr2 83.8
CC(C)(C)Nc1c2ccccc2nc2ccccc12	MrgX1 agonist 35 | MrgX1 ag confirm 157% | HEK293 Ca flux inactive | HEK293 Ca counter inactive | HEK293 Ca cntr2 inactive
COc1cccc(-n2nnc(S(=O)(=O)c3ccc(C)cc3)c2N)c1	MrgX1 agonist 36 | MrgX1 ag confirm inactive | HEK293 Ca flux inactive | HEK293 Ca counter inactive | HEK293 Ca cntr2 inactive
COCCCN(C(=O)Cc1coc2cc(C)c(C)cc12)c1c(N)n(Cc2ccccc2)c(=O)[nH]c1=O	none
ClCC1=Nc2ccccc2Cc2ccccc21	MrgX1 agonist 29.2 | MrgX1 ag confirm 111.1% | HEK293 Ca flux inactive | HEK293 Ca counter inactive | HEK293 Ca cntr2 inactive
COc1ccc2c(n1)Sc1nc3ccccc3nc1N2	MrgX1 agonist 40 | MrgX1 ag confirm 501% | HEK293 Ca flux 0.18 | HEK293 Ca counter inactive | HEK293 Ca cntr2 122
O/N=C(\c1ccc(Cl)cc1Cl)c1ncc(C(F)(F)F)cc1Cl	none
Fc1ccc(NC(=S)NCCc2ccc(Cl)cc2)cc1	none
COc1ccc(OCCn2c(N)nc3ccccc32)cc1	MrgX1 agonist 30 | MrgX1 ag confirm 153% | HEK293 Ca flux inactive | HEK293 Ca counter inactive | HEK293 Ca cntr2 inactive
Cc1ccc(Cl)cc1NC(=O)CC(O)(C(F)(F)F)C(F)(F)F	MrgX1 agonist 29 | MrgX1 ag confirm 196% | HEK293 Ca flux inactive | HEK293 Ca counter inactive | HEK293 Ca cntr2 47
CC(=O)c1ccc(OCC(=O)N2CCCC(Nc3ccc(C)c(C)c3)C2)cc1 (centres undefined)	none
CN1c2ccccc2C(C)(C)C12CC(c1ccc(S(=O)(=O)N3CCCCC3)cc1)=NO2 (centres undefined)	none
COc1cccc(/C=C/C(=O)c2cccc([N+](=O)[O-])c2)c1OC	none
CCN(c1nc(N)c(C(=O)N=C(N)N)nc1Cl)C(C)C	MrgX1 agonist 36 | MrgX1 ag confirm 233% | HEK293 Ca flux inactive | HEK293 Ca counter inactive | HEK293 Ca cntr2 inactive
O=c1cc2c(n[nH]1)-c1ccccc1CC2	none
CC(=O)[C@@]1(O)CC[C@H]2[C@@H]3CCC4=CC(=O)CC[C@]4(C)[C@H]3[C@@H](O)C[C@@]21C	MrgX1 agonist 48 | MrgX1 ag confirm inactive | HEK293 Ca flux inactive | HEK293 Ca counter inactive | HEK293 Ca cntr2 inactive
C[C@@H](NC(=O)[C@@H]1Cc2ccccc2CN1C(=O)OC(C)(C)C)C(=O)NC1CCCCC1	none
COc1ccccc1NS(=O)(=O)c1cc(C(=O)NCCC(C)C)ccc1F	MrgX1 agonist 35 | MrgX1 ag confirm 313% | HEK293 Ca flux inactive | HEK293 Ca counter inactive | HEK293 Ca cntr2 101
Clc1ccccc1-c1ccc(/C=N/Nc2nncc(-c3ccccc3)n2)o1	none
COc1cccc(C2c3c(-c4ccccc4O)n[nH]c3C(=O)N2Cc2ccco2)c1 (centres undefined)	none
COc1ccc(Cl)cc1S(=O)(=O)N1CCCC(C(=O)N2CCCC2)C1 (centres undefined)	none
N#Cc1nc(Cc2ccccc2)oc1NCc1ccccc1	MrgX1 agonist 31 | MrgX1 ag confirm 108% | HEK293 Ca flux inactive | HEK293 Ca counter inactive | HEK293 Ca cntr2 inactive
Cc1ccc(-c2cnc3ccccc3n2)cc1C	none
Cc1nn(Cc2ccccc2)c(C)c1NC(=O)CSc1n[nH]c(C)c1[N+](=O)[O-]	none
COCCNC(=O)C1(C)C=CC2(CCCCC2)N1C(=O)c1ccccc1 (centres undefined)	none
CCc1ccc(C(=O)NNC(=O)CCC2CCCCC2)cc1	none
CCOc1ccccc1CNS(=O)(=O)c1cc(-c2cc(C)no2)ccc1OC	none
Cc1ccc(C)c(S(=O)(=O)N2CCN(C(=O)Cc3ccccc3)CC2)c1	none
O=C1COc2ccc(C(=O)CSc3nnc(Cc4cccs4)n3-c3ccccc3)cc2N1	MrgX1 agonist 26.6 | MrgX1 ag confirm 174.8% | HEK293 Ca flux inactive | HEK293 Ca counter inactive | HEK293 Ca cntr2 inactive
Cc1ccc2[nH]c(O)c(N=O)c2c1	none
COCc1ccc(C(=O)N2CCCC(Nc3ccc(C(C)C)cc3)C2)o1 (centres undefined)	none
Cc1ccc(-n2ncc3c(NCc4ccc5c(c4)OCO5)ncnc32)c(C)c1	MrgX1 agonist 32 | MrgX1 ag confirm 224% | HEK293 Ca flux inactive | HEK293 Ca counter inactive | HEK293 Ca cntr2 48
COc1cccc(CN(C)C(=O)c2cc(COc3c(F)cccc3F)on2)c1	none
CCc1ccc(N(CC(=O)NC(C)C)C(=O)CCC(=O)Nc2nccs2)cc1	none
CCCOc1ccc(C(=O)NNC(=S)NC(=O)c2ccccc2)cc1	MrgX1 agonist 91.3, RGS4 act -8.38 | MrgX1 ag confirm 662.7% | HEK293 Ca flux inactive | HEK293 Ca counter inactive | HEK293 Ca cntr2 128

Bioassay records as filed in PubChem BioAssay.
